# ABCB1 inh = inhibitors of human ABCB1 transporter, ABCG2 counter-screen; inhibition, % at 6.6 µM; P08183; actives 0.067% (n = 190,000); AID 1326; CCRF-Adr cells, JC-1 efflux, flow cytometry; in the data active = inhibition above about 40%;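 also: 0% = vehicle and 100% = reference inhibitor; higher value means more JC-1 retained so stronger ABCB1 efflux block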
# WT yeast gro inh = growth inhibition of WT yeast, mitochondrial fusion screen; actives 2.1% (n = 190,000); mitochondrial fusion phenotypic screen, WT strain; inhibition, % at 10 µM; in the data active = inhibition above about 58%; tested in S. cerevisiae
# MEKK2 mut-MEK5 = signal of MEK5 binding to mutant human MEKK2 PB1 domain | bead flow cytometry, Alexa488-MEK5 binding to MEKK2 mutant | percent response, % at 10 µM | actives 0.35% (n = 290,000) | AID 1530; in the data active = percent response above about 24%, passing the limit was not always enough
# ABCG2 block = blocks JC-1 efflux by human ABCG2 transporter | IgMXP3 cells, flow cytometry | AID 1325 | actives 0.1% (n = 190,000) | Q9UNQ0 | inhibition, % at 6.6 µM;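 active = inhibition above 80%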;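 also: 0% = DMSO and 100% = nicardipine control wells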
# Target sequence (Q9UNQ0 whole entry, looked up): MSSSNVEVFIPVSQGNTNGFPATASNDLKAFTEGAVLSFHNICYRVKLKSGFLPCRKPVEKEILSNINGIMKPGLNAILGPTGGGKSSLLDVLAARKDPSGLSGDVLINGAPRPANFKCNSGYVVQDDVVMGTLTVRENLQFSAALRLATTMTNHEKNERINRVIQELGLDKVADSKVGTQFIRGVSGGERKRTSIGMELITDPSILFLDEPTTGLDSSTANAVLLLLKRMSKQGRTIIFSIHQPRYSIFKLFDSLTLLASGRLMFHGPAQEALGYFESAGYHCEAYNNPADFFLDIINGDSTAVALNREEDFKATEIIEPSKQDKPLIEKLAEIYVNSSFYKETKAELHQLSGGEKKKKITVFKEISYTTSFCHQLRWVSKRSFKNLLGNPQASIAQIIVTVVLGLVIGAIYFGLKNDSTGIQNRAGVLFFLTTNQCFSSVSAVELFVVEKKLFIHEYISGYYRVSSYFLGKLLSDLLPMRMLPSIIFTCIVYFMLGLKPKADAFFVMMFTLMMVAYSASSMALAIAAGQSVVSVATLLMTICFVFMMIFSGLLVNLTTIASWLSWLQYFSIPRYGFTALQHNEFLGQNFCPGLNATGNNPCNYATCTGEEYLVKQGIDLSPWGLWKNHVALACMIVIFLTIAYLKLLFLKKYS
#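 System: two drug-resistant human cell lines, ABCG2 and ABCB1; controls: nicardipine high and DMSO low controls; times: 10 min exposure at 25 °C with rotation, no wash; detection: flow cytometry of retained JC-1 fluorescence; read-out basis: percent efflux inhibition, scaled nicardipine 100% to DMSO 0%; doses: one concentration, 6.6 µM final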
# MEKK2wt PB1 HTS = raises or lowers MEK5 binding to wildtype human MEKK2 PB1 domain; actives 1.1% (n = 290,000); binding response (% of control), % at 10 µM; bead flow cytometry, Alexa488-MEK5 binding to MEKK2 WT; actives lie on both sides; in the data active = binding response below about 67% or above about 130%; inconclusive = no clear call, values can overlap the other calls; inactive = in between
# MEKK3 PB1 HTS = raises or lowers MEK5 binding to the human MEKK3 PB1 domain; bead-based flow cytometry, Alexa488-MEK5 binding to MEKK3; actives lie on both sides; 0 = blocked by unlabeled MEK5, 100 = vehicle; binding response (% of control), % at 10 µM; actives 1.4% (n = 290,000); AID 1529;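 active = binding response more than 3 SD above or below the average of its plate-row segment, actives on both sides; inconclusive = wells at one plate position flagged as instrument error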;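 also: Alexa488 bead fluorescence after subtracting the streptavidin-only scavenger bead signal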
# * marks the source's active call; other numbers are inactive results; ? = inconclusive; . = no result shown; [ ] = another dose, or the depositor's remark. Only some compounds are listed: those with a hit (about 3.5% of all), similar ones and a draw of the others.
SMILES,ABCB1 inh,WT yeast gro inh,MEKK2 mut-MEK5,ABCG2 block,MEKK2wt PB1 HTS,MEKK3 PB1 HTS
Cn1c(SCC(=O)N2c3ccccc3Sc3ccccc32)nc2ccccc21,1.4,33.4,-1.0,-0.5,96.0,102.0
COCCNc1nc(-c2cc(C)n(CCc3ccc(OC)cc3)c2C)cs1,2.0,6.8,41.0,1.6,-5.0*,80.0
OC(COc1ccc(Br)cc1)CN1CCN(c2ccccc2)CC1 (configuration not stated),.,.,3.0,.,104.0,99.0
CCOc1cc(C(=S)N2CCOCC2)ccc1OC,0.4,-10.5,0.0,3.2,95.0,99.0
O=C(O)c1ccc(NC(=S)NC(=O)c2cccc(COc3ccccc3)c2)cc1,-0.6,91.1*,-6.0,-0.9,89.0,103.0
CC(Oc1ccc(Cl)cc1Cl)c1ccnc2nc(N3CCOCC3)nn12 (configuration not stated),0.6,75.5*,3.0,7.6,103.0,107.0
O=C(CN(Cc1ccccc1)S(=O)(=O)c1cccc(C(F)(F)F)c1)NC1CCCCC1,1.8,-7.1,1.0,4.1,115.0,94.0
O=C(c1ccc(Cn2c(=S)[nH]c3ccc(Br)cc3c2=O)cc1)N1CCN(C2CCCCC2)CC1,4.0,73.3*,6.0,-0.8,111.0,97.0
Cc1ccccc1N=Nc1c(C)[nH]n(C(N)=S)c1=O,-0.1,61.2*,-1.0,5.7,97.0,100.0
O=C(c1cccc(Br)c1)c1conc1C(=O)c1ccco1,0.3,67.2*,3.0,3.1,105.0,106.0
CCOC(=O)/C(C#N)=C1\Nc2ccccc2N=C1N(CC(C)C)CC(C)C,2.5,76.3*,1.0,3.7,93.0,99.0
CCCn1nnnc1NC(=O)c1ccc(C)cc1Cl,0.3,5.1,3.0,3.8,107.0,107.0
COc1ccc(-c2nnc(SCc3cc(C)cc(C)c3)o2)cc1,0.8,64.0*,.,3.9,.,.
Cc1ccc(S(=O)(=O)NCc2cc(=O)n(C)c(=O)n2C)cc1C,.,.,2.0,.,100.0,95.0
COc1cc2c(cc1Cl)/C(=C\CCN(C)C)c1ccccc1S2,2.4,52.9,3.0,-1.0,130.0,102.0
CC(C)Cn1c(=O)c(C(=O)N/N=C/c2cccc(F)c2)c(O)c2ccccc21,-0.5,18.8,-4.0,-1.9,93.0,94.0
COc1ccc(-n2c(SCCNCCO)nc3sc4c(c3c2=O)CCCC4)cc1,.,.,24.0*,.,144.0*,108.0
c1ccc(OCc2nc(-c3ccccc3)no2)cc1,0.1,-4.3,1.0,0.8,98.0,99.0
Cc1cc(Nc2ccccc2)nc2cc(O)ccc12,0.3,62.3*,-2.0,5.1,105.0,103.0
COc1ccccc1N1CCN(CC(=O)Nc2sccc2C#N)CC1,0.4,3.2,-1.0,2.7,101.0,115.0
Cc1[nH]c2ccccc2c1/C=N/NC(=O)c1cccc([N+](=O)[O-])c1,-0.7,-0.2,-13.0,-1.5,65.0,61.0
O=C1c2ccccc2C(=O)N1CCCCN(C(=O)c1cc([N+](=O)[O-])ccc1Cl)c1ccc(Cl)cc1,30.9,66.2*,-1.0,15.5,98.0,100.0
CSc1cccc(NC(=O)/C=C/c2cccc(Cl)c2)c1,-0.1,82.8*,0.0,2.4,110.0,101.0
O=C(NC1CC1)C1=C[C@@H](c2ccc(Br)cc2)C[C@@H](OCc2ccc(CO)cc2)O1,.,.,2.0,.,99.0,107.0
